Laboratory results from ChEMBL document CHEMBL2390952, “Novel triazolo-pyrrolopyridines as inhibitors of Janus kinase 1” (Bioorg Med Chem Lett, 2013).

Assays:
[1] = Lipophilicity, log D of the compound at pH 7.2; format: physicochemical; settings: buffer
In short: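 Log D determined experimentally at pH 7.2.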

[2] = Half life in human liver microsomes; format: ADME, Microsome
In short: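 Half-life measured by incubation with in vitro preparations of human liver microsomes.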

Homo sapiens = species on record: Homo sapiens; test: Selectivity ratio of Ki for JAK2 (unknown origin) to Ki for JAK1 (unknown origin)
In short: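 Biochemical JAK enzyme assay giving Ki, reported as the arithmetic mean of at least three separate determinations. Selectivity is taken as JAK2 Ki divided by JAK1 Ki.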

[3] = target: Tyrosine-protein kinase JAK2 (Homo sapiens, UniProt O60674); test: Inhibition of JAK2 (unknown origin)
Chain of Tyrosine-protein kinase JAK2 (O60674 whole entry): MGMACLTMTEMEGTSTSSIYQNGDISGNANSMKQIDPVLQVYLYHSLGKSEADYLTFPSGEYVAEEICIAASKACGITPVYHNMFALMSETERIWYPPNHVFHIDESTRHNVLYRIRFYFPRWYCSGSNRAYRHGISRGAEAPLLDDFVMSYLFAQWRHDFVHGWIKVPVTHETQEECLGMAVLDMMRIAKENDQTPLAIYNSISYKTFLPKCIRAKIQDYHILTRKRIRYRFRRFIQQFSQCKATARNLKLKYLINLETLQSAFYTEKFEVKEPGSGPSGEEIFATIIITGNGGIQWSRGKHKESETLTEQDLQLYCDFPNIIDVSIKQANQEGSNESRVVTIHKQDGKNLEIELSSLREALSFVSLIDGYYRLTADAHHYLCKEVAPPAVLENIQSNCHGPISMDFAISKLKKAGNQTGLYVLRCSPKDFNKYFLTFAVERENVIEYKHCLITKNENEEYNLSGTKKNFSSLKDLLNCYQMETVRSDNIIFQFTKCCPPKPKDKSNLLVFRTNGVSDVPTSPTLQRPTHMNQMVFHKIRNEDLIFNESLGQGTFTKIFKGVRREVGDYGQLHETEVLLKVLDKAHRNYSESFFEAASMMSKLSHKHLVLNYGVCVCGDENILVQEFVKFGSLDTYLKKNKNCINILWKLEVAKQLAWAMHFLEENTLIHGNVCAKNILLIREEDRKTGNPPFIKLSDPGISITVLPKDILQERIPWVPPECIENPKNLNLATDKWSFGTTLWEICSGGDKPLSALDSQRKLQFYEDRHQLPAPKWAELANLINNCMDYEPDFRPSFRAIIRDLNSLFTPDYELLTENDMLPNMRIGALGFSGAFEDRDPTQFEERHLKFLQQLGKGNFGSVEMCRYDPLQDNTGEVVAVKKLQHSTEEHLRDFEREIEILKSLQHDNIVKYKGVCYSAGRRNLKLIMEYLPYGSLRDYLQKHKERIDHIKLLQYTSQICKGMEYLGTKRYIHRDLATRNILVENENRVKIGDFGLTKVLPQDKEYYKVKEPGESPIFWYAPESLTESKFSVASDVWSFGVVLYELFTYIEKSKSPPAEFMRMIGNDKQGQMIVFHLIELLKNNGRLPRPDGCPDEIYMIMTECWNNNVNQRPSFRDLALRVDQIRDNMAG

[4] = target: T1, Tyrosine-protein kinase JAK1 (Homo sapiens, UniProt P23458); test: Inhibition of JAK1 (unknown origin)
T1 sequence (P23458 whole entry): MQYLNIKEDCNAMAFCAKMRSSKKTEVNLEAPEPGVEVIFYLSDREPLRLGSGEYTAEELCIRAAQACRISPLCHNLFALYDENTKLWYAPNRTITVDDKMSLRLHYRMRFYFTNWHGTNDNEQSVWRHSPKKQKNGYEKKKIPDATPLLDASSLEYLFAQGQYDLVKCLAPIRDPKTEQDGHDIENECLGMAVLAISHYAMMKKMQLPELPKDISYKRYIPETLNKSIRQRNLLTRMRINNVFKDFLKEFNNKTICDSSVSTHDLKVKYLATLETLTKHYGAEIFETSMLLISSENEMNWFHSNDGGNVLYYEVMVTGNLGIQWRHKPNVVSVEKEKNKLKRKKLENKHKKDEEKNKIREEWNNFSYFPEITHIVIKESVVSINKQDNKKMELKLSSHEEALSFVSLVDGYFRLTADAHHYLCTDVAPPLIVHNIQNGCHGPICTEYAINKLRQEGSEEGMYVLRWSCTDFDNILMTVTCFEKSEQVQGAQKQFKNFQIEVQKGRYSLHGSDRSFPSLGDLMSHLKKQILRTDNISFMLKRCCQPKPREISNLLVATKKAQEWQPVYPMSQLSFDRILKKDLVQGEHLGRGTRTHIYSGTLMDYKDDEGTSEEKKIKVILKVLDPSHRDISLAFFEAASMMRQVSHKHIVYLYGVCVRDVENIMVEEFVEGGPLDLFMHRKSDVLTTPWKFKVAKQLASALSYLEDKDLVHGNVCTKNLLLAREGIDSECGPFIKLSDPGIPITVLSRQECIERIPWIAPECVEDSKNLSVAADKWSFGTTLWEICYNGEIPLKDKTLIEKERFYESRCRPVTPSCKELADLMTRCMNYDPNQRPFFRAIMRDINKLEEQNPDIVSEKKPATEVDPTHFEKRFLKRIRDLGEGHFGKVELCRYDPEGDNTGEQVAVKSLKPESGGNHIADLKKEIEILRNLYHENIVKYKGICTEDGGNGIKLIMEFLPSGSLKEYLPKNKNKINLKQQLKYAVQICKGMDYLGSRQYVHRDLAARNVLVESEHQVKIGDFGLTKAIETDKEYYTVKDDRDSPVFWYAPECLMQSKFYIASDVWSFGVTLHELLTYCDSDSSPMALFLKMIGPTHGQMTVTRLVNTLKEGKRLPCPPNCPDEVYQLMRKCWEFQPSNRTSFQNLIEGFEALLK

[5] = Cmax in Sprague-Dawley rat at 5 mg/kg, po; format: ADME, organism-based; parameters: dose 5 mg/kg, route oral; settings: in vivo
In short: (§1)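 Rat pharmacokinetics given as mean profiles from three animals. Values normalized to 1 mg/kg iv and 5 mg/kg po. Clearance is plasma clearance after iv dosing.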

[6] = Clearance in Sprague-Dawley rat at 1 mg/kg, iv; format: ADME, organism-based; parameters: dose 1 mg/kg, route intravenous; settings: in vivo; in short: as §1
[7] = target: T1, Tyrosine-protein kinase JAK1; test: Inhibition of JAK1-mediated STAT3 phosphorylation in IL6-induced human TF1 cells; format: cell-based, TF-1
[8] = AUC in Sprague-Dawley rat at 5 mg/kg, po; format: ADME, organism-based; parameters: dose 5 mg/kg, route oral; settings: plasma; in short: as §1
TF-1 = test: Selectivity ratio of EC50 for JAK2-mediated STAT5 phosphorylation in EPO-induced human TF1 cells to EC50 for JAK1-mediated STAT3 phosphorylation in IL6-induced human TF1 cells; format: cell-based
[9] = Oral bioavailability in Sprague-Dawley rat at 5 mg/kg; format: ADME, organism-based; settings: in vivo; in short: as §1
[10] = Apparent permeability from apical to basolateral side in MDCK cells; format: ADME, cell-based, Canis lupus familiaris; settings: dog
In short: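 MDCK cells grown in transwell culture. Apparent permeability measured in the apical-to-basolateral direction and reported as the arithmetic mean of at least two separate determinations.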

[11] = target: T2, Serine/threonine-protein kinase D1 (Homo sapiens) (UniProt Q15139); test: Inhibition of protein kinase D1 (unknown origin) relative to control; settings: concentration not given here
T2 sequence (whole entry): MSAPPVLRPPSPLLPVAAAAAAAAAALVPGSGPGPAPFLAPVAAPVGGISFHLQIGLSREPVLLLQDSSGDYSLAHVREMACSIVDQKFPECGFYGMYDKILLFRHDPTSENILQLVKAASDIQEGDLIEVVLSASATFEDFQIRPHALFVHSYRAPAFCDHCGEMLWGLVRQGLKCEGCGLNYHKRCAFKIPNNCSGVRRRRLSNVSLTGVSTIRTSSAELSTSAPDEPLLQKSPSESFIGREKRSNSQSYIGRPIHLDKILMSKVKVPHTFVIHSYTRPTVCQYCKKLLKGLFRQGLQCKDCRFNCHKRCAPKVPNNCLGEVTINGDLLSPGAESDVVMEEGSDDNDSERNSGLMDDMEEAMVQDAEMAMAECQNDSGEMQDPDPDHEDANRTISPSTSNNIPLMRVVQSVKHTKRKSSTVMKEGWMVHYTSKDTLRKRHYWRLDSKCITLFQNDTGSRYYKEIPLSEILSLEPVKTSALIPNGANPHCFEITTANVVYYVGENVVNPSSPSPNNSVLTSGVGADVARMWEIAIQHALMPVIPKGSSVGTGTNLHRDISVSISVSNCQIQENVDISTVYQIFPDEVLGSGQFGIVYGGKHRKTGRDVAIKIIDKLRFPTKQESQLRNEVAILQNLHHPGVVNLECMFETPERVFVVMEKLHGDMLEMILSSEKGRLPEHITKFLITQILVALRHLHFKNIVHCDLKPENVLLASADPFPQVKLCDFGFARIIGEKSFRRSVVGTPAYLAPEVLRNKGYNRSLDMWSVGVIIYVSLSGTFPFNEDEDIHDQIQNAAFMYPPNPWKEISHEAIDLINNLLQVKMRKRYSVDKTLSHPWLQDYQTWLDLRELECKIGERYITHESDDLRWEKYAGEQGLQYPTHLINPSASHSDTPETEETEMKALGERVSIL
In short: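 Kinase selectivity panel of 50 non-JAK kinases. […] Percent inhibition scored, and enzymes inhibited by more than 40% were counted.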

[12] = target: T3, Tyrosine-protein kinase JAK3 (Homo sapiens, UniProt P52333); test: Inhibition of JAK3 (unknown origin)
T3 sequence (P52333 whole entry): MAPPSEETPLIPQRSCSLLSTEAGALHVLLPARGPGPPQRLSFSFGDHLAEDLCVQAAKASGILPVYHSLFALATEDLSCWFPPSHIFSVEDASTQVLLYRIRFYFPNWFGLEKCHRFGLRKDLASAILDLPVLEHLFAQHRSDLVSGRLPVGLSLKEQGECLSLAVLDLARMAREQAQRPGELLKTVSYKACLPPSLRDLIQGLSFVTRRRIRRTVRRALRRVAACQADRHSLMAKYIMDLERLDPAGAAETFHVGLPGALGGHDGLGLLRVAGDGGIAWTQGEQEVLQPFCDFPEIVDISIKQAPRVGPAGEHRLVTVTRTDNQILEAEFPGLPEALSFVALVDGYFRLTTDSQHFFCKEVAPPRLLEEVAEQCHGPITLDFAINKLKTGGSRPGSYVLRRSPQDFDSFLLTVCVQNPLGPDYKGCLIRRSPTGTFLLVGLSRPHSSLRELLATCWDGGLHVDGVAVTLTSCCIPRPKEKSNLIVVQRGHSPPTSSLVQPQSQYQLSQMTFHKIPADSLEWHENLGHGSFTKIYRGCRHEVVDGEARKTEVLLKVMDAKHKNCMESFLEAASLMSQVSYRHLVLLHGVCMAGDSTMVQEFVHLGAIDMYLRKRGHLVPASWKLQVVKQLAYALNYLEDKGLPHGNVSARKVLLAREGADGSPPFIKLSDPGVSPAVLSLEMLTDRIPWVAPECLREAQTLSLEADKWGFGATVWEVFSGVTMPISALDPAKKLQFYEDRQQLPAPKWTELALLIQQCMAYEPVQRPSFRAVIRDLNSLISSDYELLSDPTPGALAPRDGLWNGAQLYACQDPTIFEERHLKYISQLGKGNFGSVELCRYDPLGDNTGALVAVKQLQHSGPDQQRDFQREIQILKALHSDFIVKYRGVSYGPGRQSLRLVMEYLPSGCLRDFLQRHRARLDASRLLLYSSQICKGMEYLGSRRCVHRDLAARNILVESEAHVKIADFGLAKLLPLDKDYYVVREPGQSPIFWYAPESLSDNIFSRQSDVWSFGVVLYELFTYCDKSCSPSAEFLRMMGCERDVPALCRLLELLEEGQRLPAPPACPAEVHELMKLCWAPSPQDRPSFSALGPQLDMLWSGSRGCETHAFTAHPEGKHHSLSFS

| Compound | logD [1] | half-life [2] [h] | Ratio Ki (Homo sapiens) | Ki [3] [nM] | Ki [4] [nM] | Cmax [5] [nM] | clearance [6] [mL/min/kg] | EC50 [7] [nM] | AUC [8] [µM·h] | bioavailability [9] [%] | Papp A→B [10] [×10⁻⁶ cm/s] | inhibition [11] [%] | Ki [12] [nM] | Ratio EC50 (TF-1) |
| --- | --- | --- | --- | --- | --- | --- | --- | --- | --- | --- | --- | --- | --- | --- |
| CC(C)(C)OC(=O)N[C@@H]1CC[C@@H](n2nnc3cnc4[nH]ccc4c32)C1 | 3.53 | 0.9 | 4.2 | 10 | 2.4 | – | – | 127 | – | – | – | – | – | 4.3 |
| c1cc2c(ncc3nnn(CC4CCNCC4)c32)[nH]1 | – | 1.3 | 1.7 | 1230 | 745 | – | – | – | – | – | – | – | – | – |
| CC(C)CC(=O)N[C@H]1CC[C@H](n2nnc3cnc4[nH]ccc4c32)CC1 | 2.7 | 3.7 | 3.6 | 17 | 4.7 | – | – | 350 | – | – | – | – | – | 5 |
| N#CCCN[C@H]1CC[C@H](n2nnc3cnc4[nH]ccc4c32)CC1 | 1.05 | 2.3 | – | – | – | 900 | 88 | – | 1.4 | 44 | 7.2 | 44 | 122 | – |
| N#CCCO[C@H]1CC[C@H](n2nnc3cnc4[nH]ccc4c32)CC1 | 1.36 | 5.8 | – | – | > 3760 | – | – | – | – | – | – | – | – | – |

More lines, in order of falling Ki [4], values ahead:

| logD [1] | half-life [2] [h] | Ratio Ki (Homo sapiens) | Ki [3] [nM] | Ki [4] [nM] | Cmax [5] [nM] | clearance [6] [mL/min/kg] | EC50 [7] [nM] | AUC [8] [µM·h] | bioavailability [9] [%] | Papp A→B [10] [×10⁻⁶ cm/s] | inhibition [11] [%] | Ki [12] [nM] | Compound | Ratio EC50 (TF-1) |
| --- | --- | --- | --- | --- | --- | --- | --- | --- | --- | --- | --- | --- | --- | --- |
| -0.35 | – | 3.2 | 669 | 210 | – | – | – | – | – | – | – | – | c1cc2c(ncc3nnn(C4CCNCC4)c32)[nH]1 | – |
| 0.27 | – | 2.3 | 446 | 198 | – | – | – | – | – | – | – | – | F[C@H]1CNCC[C@H]1n1nnc2cnc3[nH]ccc3c21 (racemic) | – |
| 3.58 | 1 | 3.3 | 401 | 120 | – | – | – | – | – | – | – | – | CC(C)(C)OC(=O)N[C@H]1CC[C@H](n2nnc3cnc4[nH]ccc4c32)CC1 | – |
| – | 0.2 | 1.6 | – | 25 | – | – | – | – | – | – | – | – | c1ccc(CN2CCC[C@@H](n3nnc4cnc5[nH]ccc5c43)C2)cc1 | – |
| 2.03 | 0.7 | 1.7 | 28 | 16 | – | – | 414 | – | – | – | – | – | c1cncc(CN2CCC(n3nnc4cnc5[nH]ccc5c43)CC2)c1 | 2.7 |
| – | 0.5 | 2 | 15 | 8.5 | – | – | 121 | – | – | – | – | – | c1ccc(CN2CCC(n3nnc4cnc5[nH]ccc5c43)CC2)cc1 | 3.4 |
| 1.05 | 1.7 | 1.9 | 12 | 6.2 | 4600 | 16 | 249 | 18 | > 100 | 13 | – | – | CS(=O)(=O)N1CCC(n2nnc3cnc4[nH]ccc4c32)CC1 | 4.8 |
